The values below come from ChEMBL document CHEMBL3085702, “Synthesis and biological evaluation of 3-(trimethoxyphenyl)-2(3H)-thiazole thiones as combretastatin analogs” (Eur J Med Chem, 2013).

In brackets after ≈: the same amount, converted by molar mass. Activity calls are given as the source filed them. The calls are words filed in the database; no cut-off is given here. Some results are limits rather than exact numbers.

The subject of assay [1] is MCF7. The assay can be described thus: Cytotoxicity against human MCF7 cells after 48 hrs by MTT assay. In kind it is functional, cell-based. As to conditions: MCF7, 48 h. The procedure, abridged: (§1)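 Log-phase cells harvested by trypsinization, seeded 24 h, then exposed to a range of compound concentrations for 48 h; etoposide positive and DMSO negative controls, final DMSO below 2%. Cells kept at 37 °C, 5% CO2, humidified. MTT formazan absorbance read; % inhibition = (Abs control − Abs treated)/Abs control × 100; IC50 from concentration–response curves by regression.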
In general terms: Formazan colour is commonly taken as a measure of viable cells.

The test system of the next assay is MDA-MB-231. The assay can be described thus: Cytotoxicity against human MDA-MB-231 cells after 48 hrs by MTT assay. As to conditions: MDA-MB-231, 48 h. In kind it is functional, cell-based. In short, it runs like this: as §1
The test system of assay [2] is T47D. Kind of assay: Cytotoxicity against human T47D cells after 48 hrs by MTT assay. The class given is functional, cell-based. In short, it runs like this: as §1
Assay [3] has as its system MCF7. Kind of assay: Induction of apoptosis in human MCF7 cells at IC50 after 24 hrs by acridine orange/ethidium bromide staining test. In kind it is functional, cell-based.
Assay [4] has as its system MRC5. The assay can be described thus: Cytotoxicity against human MRC5 cells after 48 hrs by MTT assay. The class given is cell-based. The settings on record: MRC5, 48 h. The procedure, abridged:
as §1

In assay [5] the test system is MCF7. Kind of assay: Induction of apoptosis in human MCF7 cells assessed as viable cells at IC50 using annexin V-PE/7-AAD double staining by flow cytometry (reference value: 95%). The class given is functional. (In flow cytometry, cells or beads pass a laser one at a time.)
Assay [6] has as its system MRC5. Kind of assay: Selectivity index, ratio of IC50 for human MRC5 cells to IC50 for human MDA-MB-231 cells. In kind it is functional. The procedure, abridged:
(§2)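 Ratio of IC50 in non-tumoral MRC-5 cells to IC50 in the cancer line, both from the 48 h MTT assay.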

The test system of assay [7] is MCF7. Kind of assay: Induction of apoptosis in human MCF7 cells assessed as late apoptotic cells at IC50 using annexin V-PE/7-AAD double staining by flow cytometry (reference value: 0.12%). The class given is functional.
Assay [8] deals with MCF7. The assay can be described thus: Induction of apoptosis in human MCF7 cells assessed as early apoptotic cells at IC50 using annexin V-PE/7-AAD double staining by flow cytometry (reference value: 4.88%). In kind it is functional.
For assay [9], the system named is MCF7. The assay can be described thus: Induction of apoptosis in human MCF7 cells assessed as necrotic cells at IC50 using annexin V-PE/7-AAD double staining by flow cytometry (reference value: 0%). The class given is functional.
For assay [10], the system named is MRC5. The assay can be described thus: Selectivity index, ratio of IC50 for human MRC5 cells to IC50 for human T47D cells. In kind it is functional. The procedure, abridged:
as §2

A short description of assay [11]: Inhibition of sheep brain tubulin polymerization assessed as reduction of microtubule assembly after 30 mins by UV-visible spectrophotometry.
For another assay, the species on record is Ovis aries. Kind of assay: Inhibition of sheep brain tubulin polymerization assessed as reduction of microtubule assembly.
The test system of assay [12] is T47D. The assay can be described thus: Induction of apoptosis in human T47D cells at IC50 after 24 hrs by acridine orange/ethidium bromide staining test. In kind it is functional, cell-based.
Assay [13] has as its system MCF7. Kind of assay: Selectivity index, ratio of IC50 for human MRC5 cells to IC50 for human MCF7 cells. The class given is functional. In short, it runs like this:
as §2

The term IC50 denotes the concentration at which inhibition is half-maximal. Read a low IC50 as higher potency. For the compound `COc1cc(-n2c(-c3ccc(Br)cc3)csc2=S)cc(OC)c1OC`, the concentration for half-maximal inhibition (IC50) with MCF7 [1] is over 100 µg/mL; in the assay on MDA-MB-231, 58 µg/mL (≈ 132 µM); in the assay on T47D [2], over 100 µg/mL.

With `COc1cc(-n2c(-c3ccc(O)cc3)csc2=S)cc(OC)c1OC`, the IC50 is 35.1 µg/mL (≈ 93.5 µM) in the assay with MCF7 [1], 22.9 µg/mL (≈ 61 µM) in the assay with MDA-MB-231 and 26.4 µg/mL (≈ 70.3 µM) with T47D [2].

With `COc1ccc(-n2c(-c3ccccc3)csc2=S)cc1OC`, the half-inhibitory concentration (IC50) with MCF7 [1] worked out at 17.6 µg/mL (≈ 53.4 µM); in the assay on MDA-MB-231, 19.1 µg/mL (≈ 58 µM); with T47D [2], 33.1 µg/mL (≈ 100 µM).

Take `COc1cc(-n2c(-c3ccc(F)cc3)csc2=S)cc(OC)c1OC`: the figures for the 50% inhibitory concentration (IC50) in the assay with MCF7 [1], with MDA-MB-231 and in the assay with T47D [2] were 38.5 µg/mL (≈ 102 µM), 19.5 µg/mL (≈ 51.7 µM) and 38.9 µg/mL (≈ 103 µM), respectively.

In general, pIC50 refers to the negative decadic logarithm of the IC50, by convention in mol/L. Consider `COc1cc(-n2c(-c3ccc(C)cc3)csc2=S)cc(OC)c1OC`, for which the outcome with MCF7 [3] and in the assay on T47D [12] was Active. The IC50 with MRC5 [4] was over 100 µg/mL; in the assay on MCF7 [1], 19.7 µg/mL (≈ 52.7 µM); in the assay on MDA-MB-231 it was 11.8 µg/mL (≈ 31.6 µM); in the assay with T47D [2] it was 16.3 µg/mL (≈ 43.6 µM). For the same compound, the Activity was found to be 33.24% in the assay on MCF7 [5], 0.26% with MCF7 [7], 66.47% in the assay on MCF7 [8] and 0.02% in the assay with MCF7 [9]. In addition, the “Ratio IC50” value in the assay on MRC5 [6], in the assay on MRC5 [10] and with MCF7 [13] was over 5 each time. The pIC50 in assay [11] is 4.14. In the assay listed under Ovis aries, the inhibition result was “Dose-dependent effect”.

Take `COc1ccc(-c2csc(=S)n2-c2cc(OC)c(OC)c(OC)c2)cc1`: the 50% inhibitory concentration (IC50) was over 100 µg/mL in the assay with MCF7 [1], 53.8 µg/mL (≈ 138 µM) with MDA-MB-231 and over 100 µg/mL in the assay on T47D [2].

Consider `COc1cc(N2C(=S)SCC2(O)c2ccc(Br)cc2)cc(OC)c1OC` (racemic), for which the 50% inhibitory concentration (IC50) in the assay on MCF7 [1] amounted to 16.5 µg/mL (≈ 36.2 µM); with MDA-MB-231 it was 15.1 µg/mL (≈ 33.1 µM); in the assay on T47D [2], 16.3 µg/mL (≈ 35.7 µM).

Consider `COc1cc([C@@H]2c3cc4c(cc3[C@@H](O[C@@H]3O[C@@H]5CO[C@@H](C)O[C@H]5[C@H](O)[C@H]3O)[C@H]3COC(=O)[C@H]23)OCO4)cc(OC)c1O` [ETOPOSIDE], for which the Activity in the assay with MCF7 [5] amounted to 83.39%; in the assay on MCF7 [7] it was 0.01%; in the assay with MCF7 [8], 16.6%; in the assay with MCF7 [9], 0%. The IC50 was determined as 9.4 µg/mL (≈ 16 µM) in the assay with MCF7 [1], 7.2 µg/mL (≈ 12.2 µM) with MDA-MB-231 and 8.2 µg/mL (≈ 13.9 µM) with T47D [2].

With `COc1ccc(C(=O)CSC(=S)Nc2cc(OC)c(OC)c(OC)c2)cc1`, the IC50 in the assay on MCF7 [1] was determined as 18.6 µg/mL (≈ 45.6 µM); with MDA-MB-231 it was 16.4 µg/mL (≈ 40.2 µM); with T47D [2], 29.9 µg/mL (≈ 73.4 µM).

On to `COc1ccc(-n2c(-c3ccccc3)csc2=S)cc1`, for which the figures for the half-maximal inhibitory concentration (IC50) with MCF7 [1], with MDA-MB-231 and with T47D [2] were 88.5 µg/mL (≈ 296 µM), 36.8 µg/mL (≈ 123 µM) and 23.2 µg/mL (≈ 77.5 µM), respectively.

As for `COc1cc(-n2c(-c3ccccc3)csc2=S)cc(OC)c1OC`, the IC50 with MCF7 [1] is over 100 µg/mL; in the assay on MDA-MB-231, 52 µg/mL (≈ 145 µM); in the assay with T47D [2] it was 31.6 µg/mL (≈ 87.9 µM).

Take `COc1cc(N2C(=S)SCC2(O)c2ccc(Cl)cc2Cl)cc(OC)c1OC` (racemic): the result in the assay on MCF7 [3] and in the assay on T47D [12] was Active. Also, the IC50 was determined as 47.3 µg/mL (≈ 106 µM) in the assay on MRC5 [4], 9.6 µg/mL (≈ 21.5 µM) in the assay with MCF7 [1], 14.5 µg/mL (≈ 32.5 µM) with MDA-MB-231 and 16.9 µg/mL (≈ 37.9 µM) in the assay on T47D [2]. Also, the Activity with MCF7 [5] was determined as 48.32%; with MCF7 [7] it was 0.02%; with MCF7 [8], 51.67%; in the assay on MCF7 [9] it was 0%.

Turning to `COc1cc(-n2c(-c3ccc(-c4ccccc4)cc3)csc2=S)cc(OC)c1OC`, the half-inhibitory concentration (IC50) in the assay with MCF7 [1] was 45.3 µg/mL (≈ 104 µM); in the assay with MDA-MB-231 it was over 100 µg/mL; with T47D [2], over 100 µg/mL.

Turning to `COc1cc(-n2c(-c3ccc(Cl)cc3Cl)csc2=S)cc(OC)c1OC`, the IC50 was 23.6 µg/mL (≈ 55.1 µM) in the assay on MCF7 [1], 49 µg/mL (≈ 114 µM) in the assay on MDA-MB-231 and 43.4 µg/mL (≈ 101 µM) in the assay on T47D [2].

For the compound `COc1cc(-n2c(-c3ccc(Cl)cc3)csc2=S)cc(OC)c1OC`, the IC50 in the assay with MCF7 [1], in the assay with MDA-MB-231 and in the assay with T47D [2] was over 100 µg/mL throughout.

As for `COc1cc(-n2c(-c3ccc(O)c(O)c3)csc2=S)cc(OC)c1OC`, the values for the half-inhibitory concentration (IC50) in the assay on MCF7 [1], in the assay with MDA-MB-231 and in the assay on T47D [2] were over 100 µg/mL, 29.8 µg/mL (≈ 76.1 µM) and 24.9 µg/mL (≈ 63.6 µM), respectively.
